Measurements taken from ChEMBL document CHEMBL1152488, “Synthesis and evaluation of pyrido[1,2-a]pyrimidines as inhibitors of nitric oxide synthases” (Eur J Med Chem, 2009).

Legend:
RAW264.7 = experiment: Cytotoxicity against mouse RAW264.7 cells at 100 uM; type: cell-based; conditions: raw264.7, 100 µM
[1] = Lipophilicity, log D at pH 7.4 by HPLC method; conditions: buffer
[2] = target: T1, Nitric oxide synthase 3 (Homo sapiens) (UniProt P29474); experiment: Inhibition of human eNOS assessed as residual activity at 100 uM by Griess assay relative to control
T1 sequence (whole entry): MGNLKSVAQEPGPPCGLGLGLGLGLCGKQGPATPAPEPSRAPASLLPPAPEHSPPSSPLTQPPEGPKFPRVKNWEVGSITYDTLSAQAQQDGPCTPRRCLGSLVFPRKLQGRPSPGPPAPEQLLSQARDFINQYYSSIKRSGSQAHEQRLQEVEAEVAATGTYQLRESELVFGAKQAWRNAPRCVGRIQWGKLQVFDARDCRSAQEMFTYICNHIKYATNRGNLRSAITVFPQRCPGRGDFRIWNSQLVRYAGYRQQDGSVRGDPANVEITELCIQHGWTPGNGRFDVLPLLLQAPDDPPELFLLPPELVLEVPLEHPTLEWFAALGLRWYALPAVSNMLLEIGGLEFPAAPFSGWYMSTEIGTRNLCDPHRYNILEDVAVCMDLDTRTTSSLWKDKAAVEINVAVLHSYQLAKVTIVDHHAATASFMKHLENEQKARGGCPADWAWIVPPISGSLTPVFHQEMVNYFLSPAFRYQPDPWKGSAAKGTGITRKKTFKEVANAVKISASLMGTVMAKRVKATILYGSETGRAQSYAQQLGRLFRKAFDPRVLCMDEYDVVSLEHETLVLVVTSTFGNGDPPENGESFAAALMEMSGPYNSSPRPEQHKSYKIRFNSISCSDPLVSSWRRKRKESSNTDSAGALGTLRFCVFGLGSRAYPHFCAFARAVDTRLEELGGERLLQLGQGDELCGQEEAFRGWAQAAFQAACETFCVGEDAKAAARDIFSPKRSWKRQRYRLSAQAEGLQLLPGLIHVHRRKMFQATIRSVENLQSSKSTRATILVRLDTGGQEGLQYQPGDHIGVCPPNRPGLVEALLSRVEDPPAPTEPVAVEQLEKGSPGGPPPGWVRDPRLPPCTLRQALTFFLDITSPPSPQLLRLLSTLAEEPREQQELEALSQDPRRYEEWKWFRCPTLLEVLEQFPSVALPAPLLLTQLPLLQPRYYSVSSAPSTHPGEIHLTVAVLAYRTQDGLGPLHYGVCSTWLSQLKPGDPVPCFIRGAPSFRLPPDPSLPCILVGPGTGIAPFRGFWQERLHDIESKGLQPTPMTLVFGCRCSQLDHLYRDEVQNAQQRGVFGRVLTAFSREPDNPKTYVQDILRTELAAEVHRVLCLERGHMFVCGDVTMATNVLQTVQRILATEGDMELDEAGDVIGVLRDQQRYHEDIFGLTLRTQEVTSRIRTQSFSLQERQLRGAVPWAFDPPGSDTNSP
How it was run: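 Human eNOS expressed in Pichia pastoris. Incubated 20 min at 37 °C in triethanolamine pH 7.5 with 0.5 mM Ca2+, CaM, H4B 10 µM, FAD/FMN 5 µM, NADPH 0.5 mM, L-arginine 1 mM and compound at 100 µM final. Nitrite read by Griess (543 nm) after LDH/pyruvate NADPH removal; % of 1% DMSO control from 5 experiments.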

[3] = target: T2, Nitric oxide synthase, inducible (Mus musculus) (UniProt P29477); experiment: Inhibition of iNOS in LPS and IFN-gamma-stimulated mouse RAW264.7 cells assessed as inhibition of nitrite accumulation at 100 uM after 15 hrs by Griess assay; type: cell-based
T2 sequence (whole entry): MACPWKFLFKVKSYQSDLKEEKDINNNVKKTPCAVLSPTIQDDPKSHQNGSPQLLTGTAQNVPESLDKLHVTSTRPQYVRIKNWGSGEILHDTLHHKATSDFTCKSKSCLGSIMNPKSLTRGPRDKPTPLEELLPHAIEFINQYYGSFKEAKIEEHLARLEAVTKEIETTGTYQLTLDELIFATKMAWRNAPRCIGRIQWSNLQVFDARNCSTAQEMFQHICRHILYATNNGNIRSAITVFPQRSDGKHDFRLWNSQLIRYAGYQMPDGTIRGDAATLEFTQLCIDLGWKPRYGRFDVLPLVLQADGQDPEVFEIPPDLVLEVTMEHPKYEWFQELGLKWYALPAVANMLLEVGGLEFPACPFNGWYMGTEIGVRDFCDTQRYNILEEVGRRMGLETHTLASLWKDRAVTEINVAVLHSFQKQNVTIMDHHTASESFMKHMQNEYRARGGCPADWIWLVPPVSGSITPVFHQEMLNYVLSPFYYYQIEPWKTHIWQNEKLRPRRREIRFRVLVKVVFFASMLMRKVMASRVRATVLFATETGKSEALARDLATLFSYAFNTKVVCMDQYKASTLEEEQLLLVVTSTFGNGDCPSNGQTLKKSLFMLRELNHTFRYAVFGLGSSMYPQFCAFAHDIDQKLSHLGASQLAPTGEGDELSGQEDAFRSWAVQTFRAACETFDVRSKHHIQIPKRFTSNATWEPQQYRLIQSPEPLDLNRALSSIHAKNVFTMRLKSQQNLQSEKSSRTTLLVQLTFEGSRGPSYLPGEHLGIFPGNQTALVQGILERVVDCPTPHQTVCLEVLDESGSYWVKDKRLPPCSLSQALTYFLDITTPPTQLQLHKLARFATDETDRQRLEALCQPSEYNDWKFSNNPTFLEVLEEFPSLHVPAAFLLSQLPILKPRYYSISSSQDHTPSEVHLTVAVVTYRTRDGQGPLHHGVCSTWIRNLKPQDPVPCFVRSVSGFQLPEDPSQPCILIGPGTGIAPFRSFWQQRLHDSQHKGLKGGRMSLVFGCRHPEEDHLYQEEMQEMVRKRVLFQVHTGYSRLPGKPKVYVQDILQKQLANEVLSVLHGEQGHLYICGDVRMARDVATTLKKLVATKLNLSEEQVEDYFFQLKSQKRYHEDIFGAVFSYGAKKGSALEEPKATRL
How it was run: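 RAW 264.7 macrophages seeded at 100,000 cells/well in RPMI 1640 with 5% FCS and grown 24 h. Stimulated with 40 U/ml γ-IFN and 50 ng/ml LPS, with compound at 100 µM in 1% DMSO, for 15 h at 37 °C. Supernatant nitrite measured with Griess reagent at 550 nm against an NaNO2 calibration; 6–8 determinations.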

[4] = target: Nitric oxide synthase, inducible (Homo sapiens) (UniProt P35228); experiment: Inhibition of human iNOS expressed in insect Sf9 cells assessed as residual activity at 100 uM by Griess assay relative to control
How it was run: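 Human iNOS made in Sf9 cells, incubated at 37 °C for 20 min in 50 mM triethanolamine pH 7.5 with 1 mM Mg2+, FAD/FMN 5 µM each, 0.5 mM NADPH, 10 µM H4B, CaM and 1 mM L-arginine. Compound 100 µM final. NADPH cleared with lactate dehydrogenase/pyruvate before Griess reaction (543 nm). Residual activity relative to 1% DMSO control; mean of 5 experiments.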

[5] = target: T3, Nitric oxide synthase 3 (Bos taurus) (UniProt P29473); experiment: Inhibition of bovine recombinant eNOS expressed in Escherichia coli assessed as conversion of [gamma-14C]L-arginine to [14C]L-citrulline at 100 uM by radioactive assay relative to control; set-up: scale not given: the % may be the effect or the level left
T3 sequence (whole entry): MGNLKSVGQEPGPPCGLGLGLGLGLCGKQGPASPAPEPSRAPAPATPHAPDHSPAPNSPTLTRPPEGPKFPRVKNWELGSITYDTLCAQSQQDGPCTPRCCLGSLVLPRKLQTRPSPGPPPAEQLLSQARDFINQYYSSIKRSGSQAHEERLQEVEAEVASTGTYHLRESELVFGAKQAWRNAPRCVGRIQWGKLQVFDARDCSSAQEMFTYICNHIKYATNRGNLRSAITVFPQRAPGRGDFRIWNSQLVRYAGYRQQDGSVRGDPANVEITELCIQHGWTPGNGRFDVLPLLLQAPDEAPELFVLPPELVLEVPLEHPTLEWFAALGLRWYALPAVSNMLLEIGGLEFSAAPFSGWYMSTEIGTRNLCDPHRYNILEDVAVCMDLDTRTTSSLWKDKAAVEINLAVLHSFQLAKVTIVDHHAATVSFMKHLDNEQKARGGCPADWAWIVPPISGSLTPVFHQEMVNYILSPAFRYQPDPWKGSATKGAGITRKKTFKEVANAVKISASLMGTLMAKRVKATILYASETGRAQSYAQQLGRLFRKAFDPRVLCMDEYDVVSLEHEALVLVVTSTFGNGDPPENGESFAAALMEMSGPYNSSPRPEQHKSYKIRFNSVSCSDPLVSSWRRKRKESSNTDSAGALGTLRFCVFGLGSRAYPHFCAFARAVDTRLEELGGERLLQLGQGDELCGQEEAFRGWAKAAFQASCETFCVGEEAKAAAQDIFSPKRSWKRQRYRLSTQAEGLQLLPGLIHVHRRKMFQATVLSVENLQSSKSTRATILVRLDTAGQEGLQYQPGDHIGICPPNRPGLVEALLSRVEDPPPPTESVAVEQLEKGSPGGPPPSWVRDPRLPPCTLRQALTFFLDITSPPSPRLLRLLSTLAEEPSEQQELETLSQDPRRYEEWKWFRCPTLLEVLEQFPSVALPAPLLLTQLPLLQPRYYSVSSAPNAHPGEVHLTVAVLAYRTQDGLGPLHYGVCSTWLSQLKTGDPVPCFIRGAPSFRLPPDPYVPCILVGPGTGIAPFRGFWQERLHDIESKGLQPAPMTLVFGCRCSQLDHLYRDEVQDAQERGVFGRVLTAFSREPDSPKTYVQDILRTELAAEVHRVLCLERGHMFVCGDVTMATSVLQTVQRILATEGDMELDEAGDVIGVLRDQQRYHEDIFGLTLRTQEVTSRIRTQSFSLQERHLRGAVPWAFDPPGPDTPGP
How it was run: (§1)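 Purified enzymes: rat nNOS from S. cerevisiae, murine iNOS and bovine eNOS from E. coli. Reaction 5 min at 37 °C in 50 mM Hepes pH 7.4 with DTT, 1 mM NADPH, H4B, FAD, FMN, [14C]L-arginine (2.5 µM L-arginine) and 100 µM compound in 1% DMSO. nNOS/eNOS also got 1 mM CaCl2 and CaM, which iNOS lacked. [14C]citrulline isolated on Dowex and counted by scintillation; % of DMSO control, n=3.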

[6] = target: T2, Nitric oxide synthase, inducible (Mus musculus); experiment: Inhibition of mouse recombinant iNOS expressed in Escherichia coli assessed as NADPH consumption at 100 uM after 2 mins by spectrophotometry
How it was run: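 Murine iNOS from E. coli (15–50 nM final) in 50 mM Hepes pH 7.4 with 5 mM DTT, 100 µM CaCl2, 200 µM NADPH, 10 µM H4B, 100 µM L-arginine and 100 µM compound. Cofactors and compound preincubated 2 min at 37 °C, enzyme added, and A340 followed for 3 min (ε 6.2 mM-1 cm-1). Given as % of 1% DMSO control NADPH oxidase rate.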

[7] = target: T2, Nitric oxide synthase, inducible (Mus musculus); experiment: Inhibition of mouse iNOS expressed in insect Sf9 cells assessed as residual activity at 100 uM by Griess assay relative to control
How it was run: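 Murine iNOS produced in Sf9 insect cells. Buffer: 50 mM triethanolamine pH 7.5, 1 mM CHAPS, 10 mM 2-mercaptoethanol, 0.5 mM EDTA. Additions: 1 mM Mg2+, 5 µM FAD, 5 µM FMN, 0.5 mM NADPH, 10 µM H4B, 10 µg/ml CaM, 1 mM L-arginine. Compound at 100 µM final, 37 °C for 20 min. NADPH removed with LDH/pyruvate, then Griess read at 543 nm. Values are % of 1% DMSO control, 5 experiments.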

[8] = target: T2, Nitric oxide synthase, inducible (Mus musculus); experiment: Inhibition of mouse recombinant iNOS expressed in Escherichia coli assessed as conversion of [gamma-14C]L-arginine to [14C]L-citrulline at 100 uM by radioactive assay relative to control; set-up: scale not given: the % may be the effect or the level left; how it was run: as §1
[9] = target: Nitric oxide synthase 1 (Rattus norvegicus) (UniProt P29476); experiment: Inhibition of rat recombinant nNOS expressed in Saccharomyces cerevisiae assessed as conversion of [gamma-14C]L-arginine to [14C]L-citrulline at 100 uM by radioactive assay relative to control; set-up: scale not given: the % may be the effect or the level left; how it was run: as §1
[10] = target: T3, Nitric oxide synthase 3 (Bos taurus); experiment: Inhibition of bovine eNOS expressed in insect Sf9 cells assessed as residual activity at 100 uM by Griess assay relative to control
How it was run: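 Bovine eNOS from Sf9 cells. Reaction: triethanolamine buffer pH 7.5, 0.5 mM Ca2+, 10 µg/ml CaM, 10 µM H4B, FAD, FMN, 0.5 mM NADPH, 1 mM L-arginine, with 100 µM compound, 20 min at 37 °C. After NADPH removal by LDH/pyruvate, nitrite measured by Griess at 543 nm. Expressed as % residual activity versus 1% DMSO control, 5 experiments.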

Chain of Nitric oxide synthase 1 (Rattus norvegicus) (P29476 whole entry): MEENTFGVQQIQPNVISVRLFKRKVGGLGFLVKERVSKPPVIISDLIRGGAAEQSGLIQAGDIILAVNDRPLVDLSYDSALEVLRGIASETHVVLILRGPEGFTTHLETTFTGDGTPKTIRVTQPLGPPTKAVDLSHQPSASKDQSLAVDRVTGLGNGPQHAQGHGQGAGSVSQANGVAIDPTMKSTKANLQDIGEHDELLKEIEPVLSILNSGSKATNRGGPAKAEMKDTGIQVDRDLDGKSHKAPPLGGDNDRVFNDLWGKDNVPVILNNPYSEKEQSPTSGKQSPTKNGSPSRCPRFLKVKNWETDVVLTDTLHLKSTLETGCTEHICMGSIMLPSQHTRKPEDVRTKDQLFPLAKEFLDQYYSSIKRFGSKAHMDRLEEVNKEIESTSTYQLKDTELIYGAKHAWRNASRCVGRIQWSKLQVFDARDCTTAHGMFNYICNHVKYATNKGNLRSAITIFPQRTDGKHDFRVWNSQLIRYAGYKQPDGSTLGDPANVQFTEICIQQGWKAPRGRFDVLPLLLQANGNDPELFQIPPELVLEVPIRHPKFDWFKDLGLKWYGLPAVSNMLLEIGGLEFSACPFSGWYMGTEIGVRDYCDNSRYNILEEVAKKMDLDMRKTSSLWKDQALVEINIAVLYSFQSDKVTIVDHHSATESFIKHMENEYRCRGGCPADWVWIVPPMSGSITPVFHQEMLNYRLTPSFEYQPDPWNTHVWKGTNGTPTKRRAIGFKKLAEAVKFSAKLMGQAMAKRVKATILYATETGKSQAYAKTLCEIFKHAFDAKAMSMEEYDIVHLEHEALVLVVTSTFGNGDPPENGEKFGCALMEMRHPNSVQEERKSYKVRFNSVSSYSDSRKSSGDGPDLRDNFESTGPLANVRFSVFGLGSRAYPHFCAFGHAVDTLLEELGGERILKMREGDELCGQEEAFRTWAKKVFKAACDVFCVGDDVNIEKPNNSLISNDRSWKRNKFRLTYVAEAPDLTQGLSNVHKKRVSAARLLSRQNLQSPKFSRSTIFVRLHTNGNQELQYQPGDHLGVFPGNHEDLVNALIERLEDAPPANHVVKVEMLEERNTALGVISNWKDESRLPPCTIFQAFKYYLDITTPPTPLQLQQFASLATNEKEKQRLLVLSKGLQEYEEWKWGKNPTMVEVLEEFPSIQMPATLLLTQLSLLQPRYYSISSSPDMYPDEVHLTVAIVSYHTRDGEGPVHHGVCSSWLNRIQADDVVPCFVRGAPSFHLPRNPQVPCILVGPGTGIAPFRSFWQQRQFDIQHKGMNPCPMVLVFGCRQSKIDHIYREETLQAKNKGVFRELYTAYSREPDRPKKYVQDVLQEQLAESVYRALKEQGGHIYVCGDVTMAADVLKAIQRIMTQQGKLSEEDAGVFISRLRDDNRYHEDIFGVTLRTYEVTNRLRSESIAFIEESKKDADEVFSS
Chain of Nitric oxide synthase, inducible (Homo sapiens) (P35228 whole entry): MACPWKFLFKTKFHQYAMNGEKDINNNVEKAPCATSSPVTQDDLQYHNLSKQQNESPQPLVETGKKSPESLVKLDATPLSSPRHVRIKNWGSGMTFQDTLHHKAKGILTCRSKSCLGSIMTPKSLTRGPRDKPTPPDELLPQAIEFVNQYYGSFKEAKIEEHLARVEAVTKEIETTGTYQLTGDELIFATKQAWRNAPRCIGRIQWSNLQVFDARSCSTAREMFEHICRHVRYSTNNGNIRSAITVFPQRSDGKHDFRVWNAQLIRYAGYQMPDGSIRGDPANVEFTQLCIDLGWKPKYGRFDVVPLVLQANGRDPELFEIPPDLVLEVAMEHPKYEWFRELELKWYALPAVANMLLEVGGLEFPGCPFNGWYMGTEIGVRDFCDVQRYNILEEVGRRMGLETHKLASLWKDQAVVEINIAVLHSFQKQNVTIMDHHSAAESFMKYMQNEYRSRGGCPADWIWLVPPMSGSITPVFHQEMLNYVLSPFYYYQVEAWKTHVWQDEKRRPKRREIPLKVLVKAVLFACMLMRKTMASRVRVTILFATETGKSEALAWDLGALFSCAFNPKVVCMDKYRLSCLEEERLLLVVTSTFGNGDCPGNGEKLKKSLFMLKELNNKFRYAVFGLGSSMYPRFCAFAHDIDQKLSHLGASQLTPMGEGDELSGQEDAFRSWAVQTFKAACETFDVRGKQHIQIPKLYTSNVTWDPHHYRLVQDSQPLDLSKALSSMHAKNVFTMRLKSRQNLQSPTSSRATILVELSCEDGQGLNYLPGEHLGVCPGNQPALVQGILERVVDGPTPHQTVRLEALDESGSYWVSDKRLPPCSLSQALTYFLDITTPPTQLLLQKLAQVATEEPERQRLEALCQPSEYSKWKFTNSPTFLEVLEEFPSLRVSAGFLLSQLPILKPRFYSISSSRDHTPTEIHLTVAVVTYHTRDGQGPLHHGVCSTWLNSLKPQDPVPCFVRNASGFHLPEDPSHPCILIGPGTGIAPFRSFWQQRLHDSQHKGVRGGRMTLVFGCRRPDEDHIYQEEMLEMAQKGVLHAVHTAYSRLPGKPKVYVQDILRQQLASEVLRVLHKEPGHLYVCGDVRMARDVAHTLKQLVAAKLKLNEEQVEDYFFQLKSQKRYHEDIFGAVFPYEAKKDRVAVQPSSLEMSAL

In the case of CC1=CC=CC2=NCC(C(=O)c3ccc(-c4ccc(Br)cc4)cc3)CN12.[O-][Cl+3]([O-])([O-])O (stereo unspecified), the Activity (RAW264.7) is reported as “Non-toxic”, the logD [1] is reported as 2.8 and the Activity [2] is reported as 84%. It also gave an inhibition [3] of 98% and an Activity [4] of 106%.
For Cc1ccc(C(=O)C2CN=C3C=CC=CN3C2)cc1.[O-][Cl+3]([O-])([O-])O (stereo unspecified), the Activity [5] was 100%, the Activity (RAW264.7) was “Non-toxic” and the Remaining NADPH oxidation rate (% of DMSO control) [6] was 91%. The inhibition [3] was 60%, the Activity [7] was 86% and the Activity [8] was 100%. For the same compound, the Activity [9] was 92% and the Activity [10] was 94%.
With COc1ccc(C(=O)C2CN=C3C(C)=CC=CN3C2)cc1OC (stereo unspecified) the Activity [5] was 94%, the Activity (RAW264.7) was “Non-toxic” and the Remaining NADPH oxidation rate (% of DMSO control) [6] was 89%. For the same compound, the inhibition [3] was 67%, the Activity [7] was 102% and the Activity [8] was 96%. For the same compound, the Activity [9] was 48% and the Activity [10] was 95%.
